Screens (PubChem)
A selection: hits, their analogues and other compounds. The true share with any hit is near 5.4%.
Ecoli WT expand: growth inhibitors of E. coli BW25113 wild type; OD600 absorbance; growth inhibition, % at 100 µM; hit rate 0.15% among 98,000; AID 710;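 active means growth inhibition above about 50% at one test dose, limit read from the data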;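 further: growth measured after 20 h incubation at 37 °C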
HePTP inhibitor: human HePTP phosphatase inhibition | P35236 | recombinant HePTP phosphatase activity, OD absorbance | inhibition, % at 20 µM | hit rate 0.64% among 110,000 | AID 521; in the data active means inhibition above about 50%
Ecoli tolC: E. coli tolC mutant growth inhibition; E. coli BW25113 tolC mutant growth, OD615; growth inhibition, % at 10 µM (by protocol); hit rate 2.2% among 65,000; AID 573;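 active means growth inhibition at or above a cutoff equal to the mean over every tested compound plus 3 SD, cut at about 60% in these data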;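 further: growth measured after 20 h incubation at 37 °C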
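Test system: E. coli BW25113 ΔtolC::kan bacteria; incubation: 37 °C, 20 h exposure; medium: LB broth supplemented with 50 µg/mL kanamycin; read-out basis: percent growth inhibition; signal: A615 absorbance measurement; compound: 10 µM final, single dose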
PostGolgi ctrl: inhibits growth of the yeast control strain. efflux-deficient yeast background strain, growth absorbance A615, 16 h. inhibition, % at 10 µM. hit rate 5% among 98,000
PostGolgi yeast: growth inhibition of a yeast mutant, post-Golgi transport screen; post-Golgi transport phenotypic cell assay; inhibition, % at 10 µM; hit rate 0.9% among 98,000;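 further: yeast cells grown in 1536-well plates; yeast grown about 18 h at 30C before absorbance read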
PLAP act: activates human placental alkaline phosphatase; P05187; purified PLAP enzyme, luminescent substrate read-out; stronger effect = higher value; activation fold at 20 µM; hit rate 1.2% among 96,000; AID 696; in the data active means activation fold above about 2
Target sequence (P05187 whole entry, looked up): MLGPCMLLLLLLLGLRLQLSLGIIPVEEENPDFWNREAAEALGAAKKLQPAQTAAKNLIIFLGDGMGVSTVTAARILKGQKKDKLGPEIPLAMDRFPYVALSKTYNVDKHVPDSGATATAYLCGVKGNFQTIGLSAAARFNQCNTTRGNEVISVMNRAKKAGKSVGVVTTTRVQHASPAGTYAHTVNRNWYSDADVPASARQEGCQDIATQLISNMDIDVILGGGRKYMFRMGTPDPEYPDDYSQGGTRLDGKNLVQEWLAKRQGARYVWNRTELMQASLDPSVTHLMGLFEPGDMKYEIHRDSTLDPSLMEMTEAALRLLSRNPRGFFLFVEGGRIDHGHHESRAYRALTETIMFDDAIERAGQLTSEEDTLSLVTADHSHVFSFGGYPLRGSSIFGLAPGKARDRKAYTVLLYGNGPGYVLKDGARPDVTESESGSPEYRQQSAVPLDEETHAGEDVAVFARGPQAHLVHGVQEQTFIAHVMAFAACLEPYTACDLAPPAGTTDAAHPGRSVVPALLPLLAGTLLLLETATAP
A number is an active result; n = inactive; x = no result shown. Unless noted, no stated cut-off is given here; in the data, active means inhibition above about 30%; inactive means the rest.

SMILES	Ecoli WT expand	HePTP inhibitor	Ecoli tolC	PostGolgi ctrl	PostGolgi yeast	PLAP act
COc1ccc(C(=O)OCC(=O)c2ccccc2)cc1S(=O)(=O)N1CCOCC1	n	x	x	n	n	n
CCOC(=O)Cc1nnc2c(Nc3ccc(Cl)cc3)nc3nonc3n12	n	n	100	n	n	n
CC1(C)CC(=O)c2cnn(-c3nc4ccccc4[nH]3)c2C1	n	n	n	n	n	2.1
Cc1cc(=O)[nH]c(SCC(=O)c2ccc(C)c(C)c2)n1	n	n	n	n	87	n
CN(C)CCOC(=O)c1cccc(Br)c1	n	x	x	n	n	n
CC(C)C(=O)N1C2CCC1CC(O)(c1ccc(F)cc1)C2 (stereo unspecified)	n	x	x	n	n	n
O=C(CSc1nnc(Cn2nnc3ccccc32)o1)N(Cc1ccc(Cl)cc1)c1ccccc1	n	x	x	n	n	n
Cc1ccnc(NS(=O)(=O)c2ccc(NC(=O)COc3ccc(Cl)cc3)cc2)n1	x	n	x	x	x	x
O=C(Nc1ccc2ccccc2c1)c1ccccc1F	x	n	x	x	x	x
Cc1nn(CC(=O)NCCN2CCOCC2)c(C)c1[N+](=O)[O-]	n	n	x	n	n	n
Cc1ccc(S(=O)(=O)Nc2cccc(-c3cn4ccsc4n3)c2)cc1	n	n	83	46	n	n
CCCC(c1nnnn1CCC(C)C)N1CCC(C(N)=O)CC1 (stereo unspecified)	n	n	n	n	n	n
CNC(=O)c1c(NC(=O)c2cccs2)sc2c1CCCC2	x	n	x	x	x	x
CCCCC(CC)Cn1c2nc3ccccc3nc2c2c(=N)oc(C)nc21 (stereo unspecified)	n	n	n	72	n	n
COc1ccc(S(=O)(=O)Cc2ccc(C(=O)N3CCN(c4cc(Cl)ccc4C)CC3)o2)cc1	n	n	n	32	n	n
COc1ccc(-n2c(Cc3cccn3C)nnc2SCC(=O)Nc2ccc(C)c(Cl)c2)cc1	n	n	75	n	n	n
CCOC(=O)C1=C(C)N(Cc2ccccc2)C(=O)NC1c1ccc(OC)cc1 (stereo unspecified)	n	x	x	n	n	n
CN(C(=O)CSc1nc(-c2ccccc2)cn1N)C(c1ccccc1)c1ccccc1	n	x	x	47	n	n
Cc1sc2nc(SCC(=O)C(C)(C)C)n(Cc3ccco3)c(=O)c2c1C	n	x	x	39	n	n
O=c1c2ccccc2sn1-c1ccccc1	100	x	x	n	n	n
CC1(C)CC(=O)C2=C(C1)Nc1ccc3ccccc3c1C2c1ccccc1F (stereo unspecified)	x	n	x	x	x	x
Cc1cccc2cc(CN(CCN3CCCC3)C(=O)NC3CCCCC3)c(=O)[nH]c12	n	n	n	n	n	n
Cc1cccc(C)c1NC(=S)NNc1ncc(C(F)(F)F)cc1Cl	n	x	x	n	n	2.1
CCOC(=O)C1CCCn2c1nc1sc3c(c1c2=O)CCCC3 (stereo unspecified)	n	n	n	38	n	n
CC(=O)Nc1ccc(OCC(O)Cn2c3ccccc3c3ccccc32)c(C)c1 (stereo unspecified)	n	x	x	46	n	n
SMILES	Ecoli WT expand	HePTP inhibitor	Ecoli tolC	PostGolgi ctrl	PostGolgi yeast	PLAP act
O=C(CC1S\C(=N/N=C/C=C/c2ccccc2)NC1=O)Nc1ccc(C(=O)O)cc1 (stereo unspecified)	x	n	x	x	x	x
CCCCn1c2nc3ccccc3nc2c2c(=N)oc(C)nc21	x	n	n	x	x	n
Cn1c(Cc2cccs2)nnc1SCc1nc2ccccc2[nH]1	n	n	n	n	n	2
CCOc1ccc(N(CC(=O)Nc2ccc(C)cc2)S(=O)(=O)c2c(C)noc2C)cc1	n	n	n	n	n	n
Cc1cccc(-n2c(N)c(C(=O)NCCN3CCOCC3)c3nc4ccccc4nc32)c1	n	n	n	n	30.3	n
COc1ccc(CC(=O)NCC2(c3ccc(OC)c(OC)c3)CCCC2)cc1	x	n	x	x	x	x
CC(C)(C)NC(=O)c1ccccc1-c1nc(-c2ccccc2Cl)no1	n	n	n	30	n	n
CCCC(c1nnnn1Cc1ccco1)N1CCN(C(=O)c2ccco2)CC1 (stereo unspecified)	n	n	n	n	n	n
CC(C)N(Cc1nc(-c2ccc(Cl)cc2)no1)C(=O)CN(C)S(=O)(=O)c1ccc(Cl)cc1	n	n	n	52	n	n
Clc1ccc(Cn2ncc3c(NCc4ccco4)ncnc32)c(Cl)c1	n	n	68	39	n	n
Cn1c(CC(=O)Nc2ccc(Cl)c(Cl)c2)nnc1SCC(=O)N1CCN(c2ccccc2)CC1	n	x	x	36	n	n
CCOC(=O)c1ccc(NC(=O)CN(c2ccc(F)cc2)S(=O)(=O)c2ccccc2)cc1	x	n	x	x	x	x
CCc1ccc(S(=O)(=O)NCc2csc(-c3ccccc3)n2)s1	n	n	n	36.4	n	n
Cc1ccccc1-n1nc(C)c2cc(C(=O)N3CCN(S(=O)(=O)c4ccc(Cl)cc4)CC3)sc21	n	x	x	n	n	n
CCCOc1ccc(/C=N/NS(=O)(=O)c2ccc(OC)cc2)cc1OC	x	n	x	x	x	x
